Experimental data pooled from the literature.
Lines come from different studies, so protocols differ.
Target: Focal adhesion kinase 1 (PTK2, Homo sapiens, UniProt Q05397)

Structure (SMILES) | observed | action | technique | concentration | measurement | result
Cc1cc(O)c(-c2ccc([C@@H](C)CN(C)C)cc2)c2c1[nH]c(=O)c1sccc12 | enzyme activity | inhibitor |  | 0.1 µM | inhibition | 8.92%
C#Cc1cnc(Nc2ccnc(CO)c2)nc1Nc1ccccc1S(C)(=O)=NC#N (stereo not shown) | cell-free assay |  |  | 1 µM | remaining signal | 40%
N#Cc1ccc(NC(=O)Nc2ccccc2)cc1 | cell-free assay |  | competition with immobilised ligand | 25 µM | remaining binding | 100%
Cc1ccc(NC(=O)c2ccnc(C(F)(F)F)c2)cc1-c1cc(OCCO)nc(N2CCOCC2)c1 | cell-free assay |  |  | 1 µM | remaining signal | 100%
CO[C@@H]1[C@H](N(C)C(=O)c2ccccc2)C[C@H]2O[C@]1(C)n1c3ccccc3c3c4c(c5c6ccccc6n2c5c31)C(=O)NC4 | enzyme activity | inhibitor |  | 1 µM | inhibition | 2%
CCCCC(=O)Nc1ccc(-c2ccc3ncn(CCC)c(=O)c3c2)cn1 | binding |  | competition with immobilised ligand | 0.5 µM | remaining binding | 87%
C#Cc1cc(-c2cc(Nc3nc(N[C@@H](C)c4ccc(F)cn4)ncc3Cl)n[nH]2)ccc1C=O | enzyme activity | inhibitor |  | 0.2 µM | inhibition | 31.2%
C=CC(=O)N1CCC[C@@H](n2nc(-c3ccc(Oc4ccccc4)cc3)c3c(N)ncnc32)C1 | enzyme activity | inhibitor |  | 1 µM | inhibition | 5%
C[C@H]1CC[C@H](n2c3cnccc3c3cnc(Nc4ccc5c(n4)CCN(C(=O)CO)C5)nc32)CC1 | cell-free assay | inhibitor |  | 1 µM | remaining signal | 69%
COc1ccc2oc(-c3ccc4nc(N)oc4c3)c/c(=N\c3ccccc3NC(=O)CCN)c2c1 | binding |  |  | 1 µM | remaining binding | 84%
